According to ChEMBL document CHEMBL4706762, “Massively Parallel Optimization of the Linker Domain in Small Molecule Dimers Targeting a Toxic r(CUG) Repeat Expansion” (ACS Med Chem Lett, 2021):
pEC50, pIC50: −log10 of the molar value. One block for each compound: values may come before it. Calls of active or inactive are those of the source. The calls are words filed in the database; no cut-off is given here.

Key:
Myotube [1] = test: Effect on alternative splicing of MAP4K4 exon 22a in DM1-patient derived myotubes at 0.04 to 1 uM measured after 48 hrs by RT-qPCR analysis; format: functional; conditions: Homo sapiens, dose 0.04-1 µM
r(CUG) repeat expansion [2] = test: Binding affinity to r(CUG)12 RNA repeat (unknown origin) measured after 10 mins by fluorescence assay; format: nucleic-acid assay
Nucleic Acid = test: Binding affinity to r(CG)8 RNA repeat (unknown origin) measured after 10 mins by fluorescence assay; format: nucleic-acid assay
Myotube [3] = test: Effect on MBNL1 exon 5 splicing in wild type human myotubes at 0.04 to 1 uM measured after 48 hrs by RT-qPCR analysis; format: functional; conditions: dose 0.04-1 µM
r(CUG) repeat expansion [4] = test: Binding affinity to r(CUG)exp RNA repeat in DM1-patient derived myotubes assessed as reduction in number of r(CUG)exp-MBNL1 foci at 1 uM measured after 48 hrs by RNA fluorescence in situ hybridization assay; set-up: scale not given: the % may be the effect or the level left; conditions: Homo sapiens, Myotube
In short: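 Nuclear foci counted in DM1 myotubes by confocal imaging: MBNL1 by immunofluorescence, r(CUG)exp by RNA FISH. Foci per nucleus from 40 nuclei per replicate, n = 3; Student's t-test.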

r(CUG) repeat expansion [5] = test: Binding affinity to [5'-32P]-r(CUG)10 RNA (unknown origin) assessed as induction of RNA cleavage at 5 uM measured after 24 hrs by gel electrophoresis method relative to control; format: nucleic-acid assay
In short: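 5′-radiolabeled r(CUG)10 incubated with agent; cleavage fragments resolved by gel electrophoresis; n = 3, one-way ANOVA.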

[6] = Reduction in DMPK transcription in DM1-patient derived myotubes at 0.04 to 1 uM measured after 48 hrs by RT-qPCR analysis; format: functional, Homo sapiens, Myotube; set-up: scale not given: the % may be the effect or the level left; conditions: dose 0.04-1 µM
In short: (§1)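 Transcript levels, either DMPK or r(CUG) repeat-containing mRNAs, quantified by RT-qPCR in treated DM1 myotubes; n = 6, one-way ANOVA.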

Myotube [7] = test: Effect on DMPK transcription in wild type human myotubes at 0.04 to 1 uM measured after 48 hrs by RT-qPCR analysis; format: functional; conditions: dose 0.04-1 µM
r(CUG) repeat expansion [8] = test: Binding affinity to r(CUG)exp RNA repeat in DM1-patient derived myotubes assessed as improvement in MBNL1 exon 5 splicing defect at 0.04 to 1 uM measured after 48 hrs by RT-qPCR analysis relative to control; format: tissue-based; conditions: Homo sapiens, Myotube, dose 0.04-1 µM
In short: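 Dose–response for MBNL1 exon 5 splicing rescue in DM1 patient myotubes (1300 r(CUG) repeats) after 48 h treatment; n = 6, SD, one-way ANOVA.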

r(CUG) repeat expansion [9] = test: Binding affinity to wild-type DMPK r(CUG)20 RNA repeat in DM1 patient-derived myotubes at 1 uM measured after 48 hrs by RT-qPCR analysis; conditions: Homo sapiens, Myotube; in short: as §1
r(CUG) repeat expansion [10] = test: Binding affinity to CASK r(CUG)16 RNA repeat in DM1 patient-derived myotubes at 1 uM measured after 48 hrs by RT-qPCR analysis; conditions: Homo sapiens, Myotube; in short: as §1
r(CUG) repeat expansion [11] = test: Binding affinity to MAP3K4 r(CUG)11 RNA repeat in DM1 patient-derived myotubes at 1 uM measured after 48 hrs by RT-qPCR analysis; format: tissue-based; conditions: Homo sapiens, Myotube; in short: as §1
r(CUG) repeat expansion [12] = test: Binding affinity to LRP8 r(CUG)11 RNA repeat repeat in DM1 patient-derived myotubes at 1 uM measured after 48 hrs by RT-qPCR analysis; conditions: Homo sapiens, Myotube; in short: as §1
r(CUG) repeat expansion [13] = test: Binding affinity to SCUBE2 r(CUG)7 RNA repeat in DM1 patient-derived myotubes at 1 uM measured after 48 hrs by RT-qPCR analysis; conditions: Homo sapiens, Myotube; in short: as §1
r(CUG) repeat expansion [14] = test: Binding affinity to SORCS2 r(CUG)7 RNA repeat in DM1 patient-derived myotubes at 1 uM measured after 48 hrs by RT-qPCR analysis; conditions: Homo sapiens, Myotube; in short: as §1
[15] = Drug localization in nucleus of DM1-patient derived myotubes at 5 uM measured after 24 hrs by live-cell fluorescence microscopy; format: ADME, subcellular; conditions: human, myotube
In short: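 DM1 patient myotubes bearing 1300 r(CUG) repeats given 5 μM agent; subcellular localization followed via intrinsic fluorescence of the H RNA-binding modules.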

[16] = Cytotoxicity against DM1-patient derived myotubes assessed as change in cellular morphology at 5 uM measured after 48 hrs; conditions: human, myotube
In short: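 Cell morphology of DM1 patient-derived myotubes inspected during 48 h splicing treatment at 5 μM; agents altering morphology were re-tested at 1 μM.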

r(CUG) repeat expansion [17] = test: Binding affinity to r(CUG)exp RNA repeat in DM1-patient derived myotubes assessed as improvement in MBNL1 exon 5 splicing defect at 5 uM measured after 48 hrs by RT-qPCR analysis relative to control; conditions: Homo sapiens, Myotube
In short: (§2)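 DM1 patient-derived myotubes (1300 r(CUG) repeats) treated 48 h, then MBNL1 exon 5 splicing rescue measured. Single-dose screens at 5 μM or 1 μM, where 1 μM was used if 5 μM altered morphology, n = 3. Dose–response also run, n = 6. SD shown; one-way ANOVA.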

r(CUG) repeat expansion [18] = test: Binding affinity to r(CUG)exp RNA repeat in DM1-patient derived myotubes assessed as improvement in MBNL1 exon 5 splicing defect at 1 uM measured after 48 hrs by RT-qPCR analysis relative to control; conditions: Homo sapiens, Myotube; in short: as §2
r(CUG) repeat expansion [19] = test: Binding affinity to 5'-biotinylated r(CUG)12 RNA repeat (unknown origin) assessed as disruption of r(CUG)12-His-tagged MBNL1 complex formation preincubated for 15 mins followed by MBNL1 addition and measured after 15 mins by TR-FRET assay; format: nucleic-acid assay

Structure (SMILES): CNCCCCN(CC(=O)N(CCN)CC(=O)N(CCCNC(=O)CCCOc1cccc(-c2nc3ccc(-c4nc5cc(N6CCN(C)CC6)ccc5[nH]4)cc3[nH]2)c1)CC(=O)NCCCCCC(=O)NCCCCNCCCNC(=O)c1csc(-c2csc(CCNC(=O)[C@@H](NC(=O)[C@@H](C)[C@H](O)[C@@H](C)NC(=O)[C@@H](NC(=O)c3nc([C@H](CC(N)=O)NC[C@H](N)C(N)=O)nc(N)c3C)[C@@H](O[C@@H]3O[C@@H](CO)[C@@H](O)[C@H](O)[C@@H]3O[C@@H]3O[C@H](CO)[C@@H](O)[C@H](OC(N)=O)[C@@H]3O)c3cnc[nH]3)[C@@H](C)O)n2)n1)C(=O)CN(C)C(=O)CN(CCCn1ccnc1)C(=O)CCCOc1cccc(-c2nc3ccc(-c4nc5cc(N6CCN(C)CC6)ccc5[nH]4)cc3[nH]2)c1
Activity (Myotube [1]): inactive
pEC50 (r(CUG) repeat expansion [2]): 6.92
Activity (Nucleic Acid): inactive
Activity (Myotube [3]): inactive
Activity (r(CUG) repeat expansion [4]): 30%
Activity (r(CUG) repeat expansion [5]): > 70%
Activity [6]: 35%
Activity (Myotube [7]): inactive
Activity (r(CUG) repeat expansion [8]): 30%
Activity (r(CUG) repeat expansion [9]): inactive
Activity (r(CUG) repeat expansion [10]): inactive
Activity (r(CUG) repeat expansion [11]): inactive
Activity (r(CUG) repeat expansion [12]): inactive
Activity (r(CUG) repeat expansion [13]): inactive
Activity (r(CUG) repeat expansion [14]): inactive

Structure (SMILES): CCCN(CC(=O)N(CCCNC(=O)CCCOc1cccc(-c2nc3ccc(-c4nc5cc(N6CCN(C)CC6)ccc5[nH]4)cc3[nH]2)c1)CC(N)=O)C(=O)CN(CCO)C(=O)CN(CCN)C(=O)CN(CCN1CCOCC1)C(=O)CCCOc1cccc(-c2nc3ccc(-c4nc5cc(N6CCN(C)CC6)ccc5[nH]4)cc3[nH]2)c1
Drug uptake [15]: Active
Activity [16]: Non-Toxic

Structure (SMILES): CNCCCCN(CC(=O)N(CCN)CC(=O)N(CCCNC(=O)CCCOc1cccc(-c2nc3ccc(-c4nc5cc(N6CCN(C)CC6)ccc5[nH]4)cc3[nH]2)c1)CC(N)=O)C(=O)CN(Cc1ccccc1)C(=O)CN(C)C(=O)CCCOc1cccc(-c2nc3ccc(-c4nc5cc(N6CCN(C)CC6)ccc5[nH]4)cc3[nH]2)c1
Drug uptake [15]: Active
Activity [16]: Non-Toxic

Structure (SMILES): CNCCCCN(CC(=O)N(CC(=O)N(CC(=O)N(CCO)CC(=O)N(CCCNC(=O)CCCOc1cccc(-c2nc3ccc(-c4nc5cc(N6CCN(C)CC6)ccc5[nH]4)cc3[nH]2)c1)CC(N)=O)C1CCCCC1)Cc1cccnc1)C(=O)CCCOc1cccc(-c2nc3ccc(-c4nc5cc(N6CCN(C)CC6)ccc5[nH]4)cc3[nH]2)c1
Drug uptake [15]: Active
Activity [16]: Non-Toxic

Continued, in another order:

Drug uptake [15]: Active
Structure (SMILES): COCCN(CC(=O)N(CCCNC(=O)CCCOc1cccc(-c2nc3ccc(-c4nc5cc(N6CCN(C)CC6)ccc5[nH]4)cc3[nH]2)c1)CC(N)=O)C(=O)CN(CCN)C(=O)CN(Cc1ccc(OC)cc1)C(=O)CN(CCN)C(=O)CCCOc1cccc(-c2nc3ccc(-c4nc5cc(N6CCN(C)CC6)ccc5[nH]4)cc3[nH]2)c1
Activity [16]: Non-Toxic

Drug uptake [15]: Active
Structure (SMILES): CNCCCCN(CC(=O)N(CCCNC(=O)CCCOc1cccc(-c2nc3ccc(-c4nc5cc(N6CCN(C)CC6)ccc5[nH]4)cc3[nH]2)c1)CC(N)=O)C(=O)CN(CCCCNC)C(=O)CN(CCO)C(=O)CN(Cc1cccnc1)C(=O)CCCOc1cccc(-c2nc3ccc(-c4nc5cc(N6CCN(C)CC6)ccc5[nH]4)cc3[nH]2)c1
Activity [16]: Non-Toxic

Drug uptake [15]: Active
Activity (r(CUG) repeat expansion [17]): 30%
Activity (r(CUG) repeat expansion [18]): inactive
pEC50 (r(CUG) repeat expansion [2]): 5.94
pIC50 (r(CUG) repeat expansion [19]): 4.49
Structure (SMILES): CCCN(CC(=O)N(CCC)CC(=O)N(CCC)CC(=O)N(CCC)CC(=O)N(CC(N)=O)Cc1cn(CCCNC(=O)CCCOc2ccc(-c3nc4ccc(-c5nc6cc(N7CCN(C)CC7)ccc6[nH]5)cc4[nH]3)cc2)nn1)C(=O)CNCc1cn(CCCNC(=O)CCCOc2cccc(-c3nc4ccc(-c5nc6cc(N7CCN(C)CC7)ccc6[nH]5)cc4[nH]3)c2)nn1
